Series [1] has as its system Human immunodeficiency virus 1. Put plainly: Antiviral activity against HIV1 NL4-3 infected in human MT4 cells by luciferase reporter gene assay. It counts as functional, organism-based. The method, boiled down: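 HIV-1 NL4-3 Nanoluc-sec reporter virus (secreted NanoLuc insert) infecting MT4 cells, multicycle replication format, compounds at various concentrations; replication read as NanoLuc luciferase activity (Nano-Glo).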
A general note: Reporter assays use an easily measured gene product as a stand-in for the process of interest.

The next series deals with MT4. In words: Cytotoxicity against human MT4 cells assessed as reduction in cell viability after 3 days by CellTiter-Glo luminescent assay. It counts as cell-based. Conditions: mt4, 72 h; call rule not given here. Background: Cellular ATP, detected with luciferase, serves as a proxy for viable cell number.
The nature of series [2]: Therapeutic index, ratio of CC50 for human MT4 cells to EC50 for HIV1 NL4-3 infected in human MT4 cells. The class given is toxicity, cell-based. To be noted: read-out: Ratio CC50/EC50. In a few lines:
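TI calculated as CC50 (CellTiter-Glo, MT4 cells, 3 days) divided by EC50 (HIV-1 NL4-3 Nanoluc-sec multicycle replication in MT4 cells, luciferase read-out); CC50/EC50 below 5 taken as no selective anti-HIV activity.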

[3] abbreviates: Human immunodeficiency virus 1, NL4-3, MT4, read-out: EC50.

The term EC50 denotes the concentration that produces a half-maximal response. One may read the CC50 as the concentration giving 50% cytotoxicity. `CC(=O)O[C@H]1[C@@H](OC(C)=O)[C@@]2(C)[C@@H]3CC[C@H]4C(C)(C)[C@@H](OC(=O)CCCC(=O)O)CC[C@@]45C[C@@]35CC[C@@]23CO[C@@]2(C(C)(C)O)CC[C@](C)(O2)[C@@H]13`: the EC50 entry in series [1] is listed as “Not Active”. Also, the CC50 in the series on MT4 was above 20 µM. For the same compound, in series [2], the selectivity ratio is below 5.
On to `CC(=O)O[C@H]1[C@@H](OC(C)=O)[C@@]2(C)[C@@H]3CC[C@H]4C(C)(C)[C@@H](OC(=O)CC(C)(C)C(=O)O)CC[C@@]45C[C@@]35CC[C@@]23CO[C@@]2(C(C)(C)O)CC[C@](C)(O2)[C@@H]13`, for which the concentration for a half-maximal effect (EC50) in series [1] (setting [3]) turned out to be 0.025 µM. Further, in the series with MT4, the 50% cytotoxic concentration (CC50) is above 20 µM. Besides, in series [2], the selectivity ratio is above 800.
On to `CC(=O)O[C@H]1[C@H](O)[C@H]([C@]2(C)CC[C@@H](C(C)(C)O)O2)[C@@]2(C)CC[C@@]34C[C@@]35CC[C@H](O[C@@H]3OC[C@@H](O)[C@H](O)[C@H]3O)C(C)(C)[C@@H]5CC[C@H]4[C@]12C`, for which the concentration for a half-maximal effect (EC50) in series [1] (setting [3]) came out at 4.85 µM. Moreover, the CC50 in the series with MT4 was above 40 µM.
For `CC1(C)[C@@H](O)CC[C@]23C[C@]24CC[C@]25CO[C@@]6(C(C)(C)O)CC[C@](C)(O6)[C@H]2[C@@H](O)[C@@H](O)[C@@]5(C)[C@@H]4CC[C@@H]13`, in series [1] (setting [3]), the EC50 is above 40 µM. Besides, the CC50 in the series on MT4 is above 40 µM. The selectivity ratio in series [2] is below 5.
Regarding `CC(=O)O[C@H]1[C@@H](OC(C)=O)[C@@]2(C)[C@@H]3CC[C@H]4C(C)(C)[C@@H](OC(=O)CCC(C)(C)C(=O)O)CC[C@@]45C[C@@]35CC[C@@]23CO[C@@]2(C(C)(C)O)CC[C@](C)(O2)[C@@H]13`, in series [1] (setting [3]), the EC50 was 0.048 µM. Besides, in the series with MT4, the CC50 is above 5 µM.
As to `CC(=O)O[C@H]1[C@@H](OC(C)=O)[C@@]2(C)[C@@H]3CC[C@H]4C(C)(C)[C@@H](OC(C)=O)CC[C@@]45C[C@@]35CC[C@@]23CO[C@@]2(C(C)(C)O)CC[C@](C)(O2)[C@@H]13`, the EC50 in series [1] (setting [3]) is 2.44 µM. Besides, the cytotoxic concentration (CC50) with MT4 is above 40 µM.
As to `CC(=O)O[C@H]1[C@@H](OC(C)=O)[C@@]2(C)[C@@H]3CC[C@H]4C(C)(C)C(=O)CC[C@@]45C[C@@]35CC[C@@]23CO[C@@]2(C(C)(C)O)CC[C@](C)(O2)[C@@H]13`, in series [1], the half-maximal effective concentration (EC50) result was “Not Active”. Further, the CC50 in the series on MT4 was above 30 µM. For the same compound, in series [2], the selectivity ratio was below 5.
With `CC(=O)O[C@H]1[C@@H](OC(C)=O)[C@@]2(C)[C@@H]3CC[C@H]4C(C)(C)[C@@H](OC(=O)CCC(=O)O)CC[C@@]45C[C@@]35CC[C@@]23CO[C@@]2(C(C)(C)O)CC[C@](C)(O2)[C@@H]13`, the concentration giving a half-maximal response (EC50) in series [1] (setting [3]) turned out to be 7.7 µM. For the same compound, the cytotoxic concentration (CC50) with MT4 is above 40 µM.
In the same order, the values of `CC(=O)O[C@H]1[C@@H](OC(C)=O)[C@@]2(C)[C@@H]3CC[C@H]4C(C)(C)[C@@H](OC(=O)COCC(=O)O)CC[C@@]45C[C@@]35CC[C@@]23CO[C@@]2(C(C)(C)O)CC[C@](C)(O2)[C@@H]13` are 0.12 µM and above 5 µM.
As to `CC(=O)O[C@H]1[C@@H](O)[C@@]2(C)[C@@H]3[C@@H](O)C[C@H]4C(C)(C)[C@@H](O[C@@H]5OC[C@@H](O)[C@H](O)[C@H]5O)CC[C@@]45C[C@@]35CC[C@@]23CO[C@@]2(C(C)(C)O)CC[C@](C)(O2)[C@@H]13`, the concentration for a half-maximal effect (EC50) entry in series [1] is on record as “Not Active”. For the same compound, the cytotoxic concentration (CC50) in the series on MT4 is above 40 µM. The selectivity ratio in series [2] was below 5.
`CC(=O)O[C@H]1[C@@H](OC(C)=O)[C@@]2(C)[C@@H]3CC[C@H]4C(C)(C)[C@@H](OC(=O)CC(C)C(=O)O)CC[C@@]45C[C@@]35CC[C@@]23CO[C@@]2(C(C)(C)O)CC[C@](C)(O2)[C@@H]13` (some centres undefined): in series [1] (setting [3]), the EC50 turned out to be 1.11 µM. In the series with MT4, the 50% cytotoxic concentration (CC50) was above 20 µM.
In the case of `CC(C)(O)[C@@H]1CC[C@@](C)([C@H]2[C@@H](O)[C@H](O)[C@@]3(C)[C@@H]4[C@@H](O)C[C@H]5C(C)(C)[C@@H](O[C@@H]6OC[C@@H](O)[C@H](O)[C@H]6O)CC[C@@]56C[C@@]46CC[C@]23C)O1`, in series [1], the EC50 entry is listed as “Not Active”. Further, the CC50 with MT4 is above 40 µM. The selectivity ratio in series [2] is below 5.
The corresponding values for `CC(=O)O[C@H]1[C@@H]2O[C@@]3(C(C)(C)O)CC[C@](C)(O3)[C@@H]2[C@@]2(CO)CC[C@@]34C[C@@]35CC[C@H](O[C@@H]3OC[C@@H](O)[C@H](O)[C@H]3O)C(C)(C)[C@@H]5CC[C@H]4[C@]12C` are “Not Active”, above 40 µM and below 5.
Turning to `CC(=O)O[C@H]1[C@@H](OC(C)=O)[C@@]2(C)[C@@H]3CC[C@H]4C(C)(C)[C@@H](OC(=O)CC5(CC(=O)O)CCCC5)CC[C@@]45C[C@@]35CC[C@@]23CO[C@@]2(C(C)(C)O)CC[C@](C)(O2)[C@@H]13`, the concentration for a half-maximal effect (EC50) in series [1] (setting [3]) amounted to 1.59 µM. Also, the CC50 in the series on MT4 is above 20 µM.
In the same order, the values of `CC(=O)O[C@H]1[C@@H](OC(C)=O)[C@@]2(C)[C@@H]3CC[C@H]4C(C)(C)[C@@H](O[C@@H]5OC[C@@H](O)[C@H](O)[C@H]5O)CC[C@@]45C[C@@]35CC[C@@]23CO[C@@]2(C(C)(C)O)CC[C@](C)(O2)[C@@H]13` are 2.32 µM and above 40 µM.
In the same order, the values of `CC(=O)O[C@H]1[C@@H](O)[C@@]2(C)[C@@H]3CC[C@H]4C(C)(C)[C@@H](O[C@@H]5OC[C@@H](O)[C@H](O)[C@H]5O)CC[C@@]45C[C@@]35CC[C@@]23CO[C@@]2(C(C)(C)O)CC[C@](C)(O2)[C@@H]13` are 4.65 µM and above 40 µM.
As to `CC1(C)[C@@H](O[C@@H]2OC[C@@H](O)[C@H](O)[C@H]2O)CC[C@]23C[C@]24CC[C@]25CO[C@@]6(C(C)(C)O)CC[C@](C)(O6)[C@H]2[C@@H](O)[C@@H](O)[C@@]5(C)[C@@H]4CC[C@@H]13`, the EC50 in series [1] (setting [3]) was 7.62 µM. For the same compound, the cytotoxic concentration (CC50) with MT4 was above 40 µM.
Turning to `CC(=O)O[C@H]1[C@@H](OC(C)=O)[C@@]2(C)[C@@H]3CC[C@H]4C(C)(C)[C@@H](O)CC[C@@]45C[C@@]35CC[C@@]23CO[C@@]2(C(C)(C)O)CC[C@](C)(O2)[C@@H]13`, in series [1], the EC50 entry is on record as “Not Active”. For the same compound, the CC50 in the series with MT4 was above 40 µM. Also, the selectivity ratio in series [2] is below 5.
For the compound `CC(=O)O[C@H]1[C@@H](OC(C)=O)[C@@]2(C)[C@@H]3CC[C@H]4C(C)(C)[C@@H](O[C@@H]5OC[C@@H](O)[C@H](O)[C@H]5O)CC[C@@]45C[C@@]35CC[C@@]23CO[C@@](C)(CCC(=O)C(C)(C)O)[C@@H]13`, the EC50 in series [1] (setting [3]) is above 30 µM. The 50% cytotoxic concentration (CC50) with MT4 is above 30 µM. Besides, the selectivity ratio in series [2] was below 5.
For the compound `CC(=O)O[C@H]1[C@@H](OC(C)=O)[C@@]2(C)[C@@H]3CC[C@H]4C(C)(C)[C@@H](OC(=O)CC(C)(C)CC(=O)O)CC[C@@]45C[C@@]35CC[C@@]23CO[C@@]2(C(C)(C)O)CC[C@](C)(O2)[C@@H]13`, in series [1], the EC50 entry is “Not Active”. Further, the half-maximal cytotoxic concentration (CC50) with MT4 was above 20 µM. The selectivity ratio in series [2] is below 5.
For the compound `CCC(=O)O[C@H]1CC[C@]23C[C@]24CC[C@]25CO[C@@]6(C(C)(C)O)CC[C@](C)(O6)[C@H]2[C@@H](OC(C)=O)[C@@H](OC(C)=O)[C@@]5(C)[C@@H]4CC[C@H]3C1(C)C`, the half-maximal effective concentration (EC50) result in series [1] is on record as “Not Active”. In addition, in the series on MT4, the half-maximal cytotoxic concentration (CC50) was above 40 µM. The selectivity ratio in series [2] is below 5.
As to `Cc1cn([C@H]2C[C@H](N=[N+]=[N-])[C@@H](CO)O2)c(=O)[nH]c1=O` [ZIDOVUDINE], in the series on MT4, the cytotoxic concentration (CC50) was 77.5 µM.
